Experimental findings from ChEMBL document CHEMBL1123096, “Alpha-adrenoreceptor reagents. 3. Synthesis of some 2-substituted 1,4-benzodioxans as selective presynaptic alpha 2-adrenoreceptor antagonists” (J Med Chem, 1985) are described below.

For assay [1], the target named is Adrenergic receptor alpha-2 (Rattus norvegicus) (UniProt P22086+P19328+P22909). Kind of assay: Presynaptic antagonist activity towards alpha-2 adrenergic receptor. The assay is classed as functional. Summed up:
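Vas deferens from rat or mouse; the mouse tissue was in Mg-free Krebs at 30 °C under 0.5 g tension, stimulated at 0.1 Hz, 3 ms, 100–140 V, giving a twitch of about 100 mg. […] Standard curves were run before and after the test curve.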

The target in assay [2] is Adrenergic receptor alpha-1 (Rattus norvegicus) (UniProt P15823+P23944+P43140). Kind of assay: post-synaptic antagonist activity towards alpha-1 adrenergic receptor was determined. Concentration giving a dose response to phenylephrine (idazoxan=1) was reported. In kind it is functional. The procedure, abridged:
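Rat anococcygeus, postsynaptic α1 antagonism. At least five phenylephrine concentration–response curves were run alone, then at least four with the antagonist present.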

Assay [3] deals with Adrenergic receptor alpha (Rattus norvegicus) (UniProt P15823+P23944+P43140+P22086+P19328+P22909). Kind of assay: Selectivity as ratio […] against alpha-2 receptor to that of alpha-1 receptor. In kind it is protein assay.

Sequence of Adrenergic receptor alpha-2 (Rattus norvegicus) (P19328 whole entry, looked up): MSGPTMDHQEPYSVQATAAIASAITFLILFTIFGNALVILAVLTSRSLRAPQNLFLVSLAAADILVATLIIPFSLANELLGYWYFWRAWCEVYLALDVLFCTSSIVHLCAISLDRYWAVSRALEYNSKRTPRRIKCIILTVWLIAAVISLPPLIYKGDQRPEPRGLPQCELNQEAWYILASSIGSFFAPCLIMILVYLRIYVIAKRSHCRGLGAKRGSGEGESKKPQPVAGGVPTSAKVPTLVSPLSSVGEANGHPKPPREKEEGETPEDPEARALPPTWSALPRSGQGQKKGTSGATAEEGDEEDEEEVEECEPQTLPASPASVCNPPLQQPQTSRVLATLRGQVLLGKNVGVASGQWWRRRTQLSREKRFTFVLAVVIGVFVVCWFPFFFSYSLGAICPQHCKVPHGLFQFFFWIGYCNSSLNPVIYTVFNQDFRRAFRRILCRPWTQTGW
Sequence of Adrenergic receptor alpha-2 (Rattus norvegicus) (P22086 whole entry, looked up): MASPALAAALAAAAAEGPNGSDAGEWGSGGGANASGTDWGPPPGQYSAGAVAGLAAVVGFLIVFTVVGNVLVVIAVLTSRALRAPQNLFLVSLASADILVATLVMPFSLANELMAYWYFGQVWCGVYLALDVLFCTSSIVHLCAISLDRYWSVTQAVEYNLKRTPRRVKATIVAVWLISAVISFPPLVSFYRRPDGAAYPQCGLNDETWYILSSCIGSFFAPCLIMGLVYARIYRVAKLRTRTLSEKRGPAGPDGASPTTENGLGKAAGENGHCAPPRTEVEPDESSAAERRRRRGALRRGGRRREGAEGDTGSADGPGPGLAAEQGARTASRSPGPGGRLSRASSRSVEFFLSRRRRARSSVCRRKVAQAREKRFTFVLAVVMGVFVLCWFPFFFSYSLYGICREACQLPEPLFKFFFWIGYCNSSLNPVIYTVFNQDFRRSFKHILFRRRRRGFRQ
Sequence of Adrenergic receptor alpha-2 (Rattus norvegicus) (P22909 whole entry, looked up): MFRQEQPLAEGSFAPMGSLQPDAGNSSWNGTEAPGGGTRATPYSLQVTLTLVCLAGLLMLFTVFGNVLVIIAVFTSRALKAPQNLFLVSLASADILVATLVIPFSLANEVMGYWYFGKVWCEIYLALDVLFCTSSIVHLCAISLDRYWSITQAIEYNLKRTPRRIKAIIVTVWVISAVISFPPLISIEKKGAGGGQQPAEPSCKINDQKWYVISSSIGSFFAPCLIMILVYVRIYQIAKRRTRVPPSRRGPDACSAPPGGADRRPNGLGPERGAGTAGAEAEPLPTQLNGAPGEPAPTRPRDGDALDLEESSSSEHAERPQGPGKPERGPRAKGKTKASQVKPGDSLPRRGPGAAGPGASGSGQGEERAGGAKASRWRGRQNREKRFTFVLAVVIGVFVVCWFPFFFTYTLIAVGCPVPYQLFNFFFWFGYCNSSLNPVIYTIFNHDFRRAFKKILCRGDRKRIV
Sequence of Adrenergic receptor alpha-1 (Rattus norvegicus) (P15823 whole entry, looked up): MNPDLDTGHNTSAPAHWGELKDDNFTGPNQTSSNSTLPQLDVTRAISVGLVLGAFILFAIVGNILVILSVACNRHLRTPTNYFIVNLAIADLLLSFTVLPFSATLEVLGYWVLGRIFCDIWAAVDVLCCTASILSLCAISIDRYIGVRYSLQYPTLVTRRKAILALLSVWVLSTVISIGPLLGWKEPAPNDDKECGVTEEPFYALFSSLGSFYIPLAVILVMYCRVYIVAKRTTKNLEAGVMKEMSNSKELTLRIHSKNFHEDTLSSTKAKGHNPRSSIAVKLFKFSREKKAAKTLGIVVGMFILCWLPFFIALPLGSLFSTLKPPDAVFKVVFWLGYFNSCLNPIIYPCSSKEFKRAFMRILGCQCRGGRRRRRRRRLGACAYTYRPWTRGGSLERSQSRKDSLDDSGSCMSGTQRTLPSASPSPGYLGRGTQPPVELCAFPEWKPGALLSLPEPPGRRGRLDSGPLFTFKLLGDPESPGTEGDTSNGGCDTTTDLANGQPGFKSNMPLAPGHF
Sequence of Adrenergic receptor alpha-1 (Rattus norvegicus) (P23944 whole entry, looked up): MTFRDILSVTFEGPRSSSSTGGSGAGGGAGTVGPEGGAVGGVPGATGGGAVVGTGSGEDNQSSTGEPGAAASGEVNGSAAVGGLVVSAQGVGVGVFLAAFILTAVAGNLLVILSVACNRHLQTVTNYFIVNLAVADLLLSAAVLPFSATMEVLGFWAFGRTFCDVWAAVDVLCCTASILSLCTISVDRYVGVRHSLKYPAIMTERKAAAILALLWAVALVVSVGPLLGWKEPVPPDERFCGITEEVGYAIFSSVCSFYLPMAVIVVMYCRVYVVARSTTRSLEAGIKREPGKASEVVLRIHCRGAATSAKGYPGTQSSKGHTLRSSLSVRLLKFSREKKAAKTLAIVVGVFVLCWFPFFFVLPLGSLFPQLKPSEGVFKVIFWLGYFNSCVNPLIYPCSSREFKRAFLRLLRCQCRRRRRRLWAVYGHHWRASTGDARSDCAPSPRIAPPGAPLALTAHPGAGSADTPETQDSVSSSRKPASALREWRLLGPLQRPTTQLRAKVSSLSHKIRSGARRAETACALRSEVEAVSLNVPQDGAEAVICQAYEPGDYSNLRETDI
Sequence of Adrenergic receptor alpha-1 (Rattus norvegicus) (P43140 whole entry, looked up): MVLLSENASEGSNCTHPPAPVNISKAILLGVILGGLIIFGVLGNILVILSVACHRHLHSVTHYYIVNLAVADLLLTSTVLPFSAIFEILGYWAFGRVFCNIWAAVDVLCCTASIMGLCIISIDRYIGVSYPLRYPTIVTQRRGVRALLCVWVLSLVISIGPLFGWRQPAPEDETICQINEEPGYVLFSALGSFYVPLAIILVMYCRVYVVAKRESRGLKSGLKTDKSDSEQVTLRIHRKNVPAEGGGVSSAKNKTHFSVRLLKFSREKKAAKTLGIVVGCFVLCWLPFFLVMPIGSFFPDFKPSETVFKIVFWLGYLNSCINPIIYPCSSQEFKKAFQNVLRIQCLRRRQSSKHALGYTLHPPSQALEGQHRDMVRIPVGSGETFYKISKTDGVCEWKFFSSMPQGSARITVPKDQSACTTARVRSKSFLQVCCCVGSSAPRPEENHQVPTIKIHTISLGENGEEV

In assay [1], `COc1ccccc1COC1(C2=NCCN2)COc2ccccc2O1` (centres undefined) came in with a potency relative to idazoxan of 1.7. In assay [2], this compound had a Postsynaptic antagonist of 2.3. The Ratio in assay [3] is 0.75.
For `COc1ccc(OC2(C3=NCCN3)COc3ccccc3O2)cc1` (centres undefined) the same measures were 0.34, 2 and 0.17.
In assay [1], `OCCCCOC1(C2=NCCN2)COc2ccccc2O1` (centres undefined) came in with a potency relative to idazoxan of 0.24. The compound further displayed a Postsynaptic antagonist in assay [2] of 1. Also, the Ratio in assay [3] stood at 0.24.
In the case of `CCCCCCCC1(C2=NCCN2)COc2ccccc2O1` (centres undefined), the potency relative to idazoxan in assay [1] is 0.9. The compound further came in with a Postsynaptic antagonist in assay [2] of 1.1. The Ratio in assay [3] was 0.85.
For `C#CCOC1(C2=NCCN2)COc2ccccc2O1` (centres undefined) the same measures were 1.2, 2.1 and 0.57.
For `OCCOC1(C2=NCCN2)COc2ccccc2O1` (centres undefined), in assay [1], the potency relative to idazoxan stood at 1.4. In addition, the Postsynaptic antagonist in assay [2] worked out at 1. Also, the Ratio in assay [3] was determined as 1.4.
Regarding `c1ccc(OC2(C3=NCCN3)COc3ccccc3O2)cc1` (centres undefined), in assay [1], the potency relative to idazoxan was 0.023. The Postsynaptic antagonist in assay [2] was 1. The Ratio in assay [3] came out at 0.023.
In assay [1], `COCCOC1(C2=NCCN2)COc2ccccc2O1` (centres undefined) showed a potency relative to idazoxan of 0.2. The Postsynaptic antagonist in assay [2] stood at 1. The Ratio in assay [3] is 0.2.
Turning to `c1ccc(CCOC2(C3=NCCN3)COc3ccccc3O2)cc1` (centres undefined), the potency relative to idazoxan in assay [1] came out at 1. In addition, in assay [2], the Postsynaptic antagonist amounted to 8.8. Moreover, the Ratio in assay [3] was 0.14.
Taken in the same sequence, the figures for `COC1(C2=NC(C)CN2)COc2ccccc2O1` (centres undefined) were 0.09, 1 and 0.09.
Taken in the same sequence, the figures for `C1=C(C2(C3=NCCN3)COc3ccccc3O2)CCCC1` (centres undefined) were 0.026, 0.75 and 0.035.
For `COc1cc2c(cc1OC)OC(OC)(C1=NCCN1)CO2` (centres undefined) the same measures were 0.006, 0.05 and 0.1.
In assay [1], `Cc1cccc(OC2(C3=NCCN3)COc3ccccc3O2)c1` (centres undefined) had a potency relative to idazoxan of 0.35. The compound also returned a Postsynaptic antagonist in assay [2] of 0.2. Moreover, the Ratio in assay [3] was found to be 1.75.
Consider `CC(C)C1(C2=NCCN2)COc2ccccc2O1` (centres undefined), for which, in assay [1], the potency relative to idazoxan came out at 0.024. This compound also had a Postsynaptic antagonist in assay [2] of under 0.006.
In turn, `COc1ccc(COC2(C3=NCCN3)COc3ccccc3O2)cc1` (centres undefined) gave a potency relative to idazoxan in assay [1] of 0.6. The Postsynaptic antagonist in assay [2] was determined as 4.8. For the same compound, the Ratio in assay [3] came to 0.13.
For `c1ccc(C2(C3=NCCN3)COc3ccccc3O2)cc1` (centres undefined) the same measures were 0.04, 0.026 and 1.6.
In turn, `Clc1ccccc1COC1(C2=NCCN2)COc2ccccc2O1` (centres undefined) gave a potency relative to idazoxan in assay [1] of 0.36. Besides, the Postsynaptic antagonist in assay [2] was determined as 1. The Ratio in assay [3] is 0.36.
In assay [1], `c1ccc2c(c1)OCC(C1=NCCN1)(C1CCCC1)O2` (centres undefined) yielded a potency relative to idazoxan of 0.015. In assay [2], this compound displayed a Postsynaptic antagonist of 0.4. For the same compound, the Ratio in assay [3] was 0.04.
For `CCCCCOC1(C2=NCCN2)COc2ccccc2O1` (centres undefined) the same measures were 0.72, 0.6 and 1.2.
For `C=CC1(C2=NCCN2)COc2ccccc2O1` (centres undefined) the same measures were 1, 0.3 and 3.3.
For `CC1Oc2ccccc2OC1C1=NCCN1` (centres undefined) the same measures were 0.002, 0.023 and 0.087.
Compound `CCCCC1(C2=NCCN2)COc2ccccc2O1` (centres undefined) came in with a potency relative to idazoxan in assay [1] of 1.5. This compound also gave a Postsynaptic antagonist in assay [2] of 2.2. In assay [3], the Ratio was 0.68.
Taken in the same sequence, the figures for `c1ccc2c(c1)OCC(OC1CCCC1)(C1=NCCN1)O2` (centres undefined) were 0.16, 1 and 0.16.
Taken in the same sequence, the figures for `Clc1ccc(COC2(C3=NCCN3)COc3ccccc3O2)cc1` (centres undefined) were 1, 2.46 and 0.4.
For `C1=C(C2(C3=NCCN3)COc3ccccc3O2)CCC1` (centres undefined), in assay [1], the potency relative to idazoxan was 0.15. Further, the Postsynaptic antagonist in assay [2] is 0.09. The Ratio in assay [3] was 1.7.
